STAT1 activator – increases IFN-gamma driven STAT1 reporter signal. NIH 3T3 STAT1-luciferase reporter, luminescence; 100% = IFN-gamma alone, no compound. activation (% of control), % at 5.5 µM. actives 2.6% (n = 200,000);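 active = activation above the screen-wide mean activation plus 3 SD, cut at about 130% in these data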;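 also: raw ratio to IFN-gamma control signal so 100% means no change and 0% no light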
STAT1 inh – inhibitors of IFN-gamma induced STAT1 signaling | actives 0.35% (n = 200,000) | inhibition, % at 5.5 µM | NIH 3T3 STAT1-luciferase reporter, luminescence | AID 920;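 active = inhibition above a set limit, the mean inhibition across all tested compounds plus 3 SD, cut at about 34% in these data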;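 also: 0% = IFN-gamma with DMSO and 100% = IFN-gamma with 300 µM nifuroxazide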
STAT3 inh – STAT3 signaling inhibition. U3A cells, IL-6 STAT3-luciferase reporter, luminescence; host cell line lacks STAT1. inhibition, % at 5.5 µM. actives 0.89% (n = 190,000). AID 862;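 active = inhibition above the mean inhibition across all screened compounds plus 3 SD, cut at about 44% in these data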;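 also: 0% = DMSO only wells and 100% = 100 µM nifuroxazide control wells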
STAT3 act – STAT3 signaling activation | U3A cells, IL-6 STAT3-luciferase reporter, luminescence; 100% = signal with IL-6 EC80 alone | activation (% of control), % at 5.6 µM | actives 0.91% (n = 190,000) | AID 871;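 active = activation above the screen-wide mean of compound activation plus 3 SD, cut at about 130% in these data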;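 also: 0% = background luminescence of wells with medium and substrate only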
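System – human U3A cells carrying STAT3-luciferase construct · Probe or stimulus – Interleukin-6, 33 ng/mL · Schedule – compound 1 h, then IL-6 6 h at 37 °C · Signal – luminescence from STAT3-driven luciferase reporter · Evaluation – percent of IL-6-only median luminescence · Benchmarks – IL-6-only high control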
NF-kB neuron act – compounds increasing NF-kB expression in human neuronal cells; NF-kB reporter expression; stronger effect = higher value; fold change at 12.5 µM; actives 1.6% (n = 190,000); AID 1239; in the data active = fold change above about 3.3
APP 5'UTR act – APP 5'UTR luciferase reporter activation | AID 1276 | SH-SY5Y APP 5'UTR luciferase reporter, luminescence; zero percent = DMSO vehicle wells | actives 1% (n = 190,000) | activation, % at 2 µM;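 active = activation above a set limit, based on mean plus 3 SD of controls, cut at about 140% in these data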
Active calls of the source: *; . = not tested or not shown. This is a sample that favours compounds with a hit; in the whole collection about 4.9% have one here.

SMILES | STAT1 activator | STAT1 inh | STAT3 inh | STAT3 act | NF-kB neuron act | APP 5'UTR act
COc1ccc(C2=C(C#N)C(=O)OC2)cc1 | 67.6 | 36.2* | 5.7 | 96.6 | 1.11 | 1.9
Cc1ccn2c(-c3csc(NCc4ccco4)n3)c(C)nc2c1 | 95.9 | 5.6 | 29.4 | 80.1 | 1.17 | 14.3
O=C(Nc1ccc(F)cc1)/C(Cl)=C/c1ccccc1 | 150.4* | -58.0 | 11.6 | 95.3 | 7.27* | 188.2*
O=C(Nc1nc2c(s1)CCCC2)Oc1ccccc1 | 104.6 | -5.0 | -1.9 | 105.7 | 1.29 | -2.4
Cc1ccc(Cc2nc(-c3cccnc3)no2)cc1 | 102.8 | -3.1 | 3.9 | 96.1 | 1.42 | -12.6
Cc1cc(N2CCOCC2)ccc1/C=C1\SC(=O)N(C(C)C)C1=O | 120.3 | -22.7 | 4.3 | 100.5 | 0.71 | 16.1
Cc1cc(C)nc(NC(=O)/C=C/c2ccccc2Cl)c1 | 125.6 | -28.2 | -13.3 | 111.0 | 3.17 | 109.9
CC(=O)CC(=O)Nc1ccc(Nc2ccccc2)cc1 | 106.0 | -6.8 | -3.9 | 106.9 | 1.13 | 1.9
Cc1cc(C(F)(F)F)n2ncc(-c3ccc(F)cc3)c2n1 | 88.1 | 12.9 | 10.7 | 94.7 | 0.93 | -8.4
COc1ccc(-c2noc(-c3cccc(Cl)c3)n2)cc1OC | 114.5 | -16.0 | 12.0 | 92.6 | 2.02 | 51.6
Clc1ccc(COn2c(-c3ccc(Cl)cc3)nc3ccccc32)cc1 | 92.3 | 8.4 | 18.8 | 89.3 | 0.93 | .
Cn1c(-c2c(N)n(CCc3ccccc3)c3nc4ccccc4nc23)nc2ccccc21 | 92.5 | 8.1 | -35.0 | 125.7 | 0.49 | 9.4
Cc1ccc(N/N=C(\C#N)C(N)=S)cc1C | 88.1 | 11.1 | 7.5 | 96.8 | 1.5 | 7.3
Cc1ccc(OC(=O)C2c3ccccc3Oc3ccccc32)cc1C | 107.5 | -8.5 | -2.7 | 101.4 | 4.62* | 21.0
Fc1ccc(-n2nnc(-c3cccnc3Cl)n2)cc1 | 143.5* | -44.9 | . | . | 5.8* | 148.9*
O=CN1CCN(C(=O)c2ccc(-c3nc4ccccc4s3)s2)CC1 | 129.0* | -33.3 | 30.6 | 75.8 | 3.8* | 90.4
O=C(NCC1CCCO1)c1cc2ccccc2oc1=O (stereo not drawn) | 95.2 | 3.3 | 3.2 | 99.2 | 1.05 | -0.8
O=C(Nc1cnc2ccccc2c1)c1cccc(-n2cnnn2)c1 | 135.0* | -38.3 | -34.5 | 138.1* | 1.45 | 60.1
O=C/C(=C\Nc1ccccn1)c1nc2cc(Cl)ccc2o1 | 108.8 | -9.6 | -40.0 | 134.5* | 1.16 | -10.1
CC(NC(=O)C12CC3(C)CC(C)(CC(C)(C3)C1)C2)C(=O)O (stereo not drawn) | 100.3 | -1.3 | 10.1 | 97.1 | 1 | 14.8
Cc1cccc(NC(=O)c2n[nH]c([N+](=O)[O-])c2Br)c1C | 123.1 | -27.1 | 32.5 | 77.1 | 4.07* | 132.4
COc1cc(NC(=O)COc2ccccc2[N+](=O)[O-])ccc1NC(=O)c1cccs1 | 141.2* | -44.4 | 24.1 | 83.1 | 1.16 | -5.8
CSc1nc2ccc(NC(=O)c3cc4ccccc4o3)cc2s1 | 139.2* | -43.0 | 23.2 | 78.0 | 4.87* | 139.9*
O=C(Nc1ccc(Oc2ccc(C(F)(F)F)cn2)c(Cl)c1)C1CC1 | 97.5 | 1.6 | 16.9 | 88.8 | 0.95 | 5.8
COc1ccc(NC2=C(NCCO)C(=O)c3ccccc3C2=O)cc1 | 101.1 | -1.7 | -6.9 | 106.9 | 4.31* | 32.1
SMILES | STAT1 activator | STAT1 inh | STAT3 inh | STAT3 act | NF-kB neuron act | APP 5'UTR act
CC(=O)Oc1ccc(Cl)cc1/C=C/c1ccc2ccccc2n1 | 95.2 | 5.3 | -20.6 | 124.0 | 7.26* | 88.5
Cc1ccnc(NC(=O)Nc2cccc(F)c2)n1 | 144.9* | -52.2 | 7.6 | 97.8 | . | 150.1*
O=C(Nc1cnc2ccccc2c1)c1cccnc1 | 134.5* | -38.1 | 21.7 | 88.7 | 3.61* | 106.3
O=[N+]([O-])c1cccc2c(N3CCCC3)ccnc12 | 102.3 | -5.5 | 10.9 | 94.8 | 0.57 | -7.5
O=C(NCC1COc2ccccc2O1)c1ccc(NC(=O)c2ccco2)cc1 (stereo not drawn) | 102.8 | -3.1 | 5.2 | 98.7 | 1.12 | 2.9
Cc1occc1C(=O)N/N=C/c1ccccn1 | 120.2 | -24.0 | -2.3 | 104.0 | 1.42 | -1.8
CCOC(=O)C(=O)c1c(-c2ccccc2)nc2ccccn12 | 99.0 | -0.1 | -3.1 | 103.9 | 1.17 | -0.2
O=C(CSc1nc(-c2ccccc2)cs1)Nc1ccccc1[N+](=O)[O-] | 96.5 | 3.9 | -11.0 | 109.0 | 0.94 | 9.0
Cc1oc(-c2ccc3c(c2)OCCO3)cc1C(=O)NC(Cc1ccccc1)C(=O)O (stereo not drawn) | 96.7 | 1.9 | 5.3 | 99.8 | . | 28.2
O=[n+]1c2c(n([O-])c3c1CCC3)CCCC2 | 100.8 | -0.8 | -35.6 | 135.7* | 1.15 | -10.1
Cc1nc2ccccc2c2oc(C(=O)NCc3ccccn3)cc12 | 91.1 | 8.0 | 20.0 | 86.8 | 0.39 | -5.8
COc1ncccc1-c1nnn(-c2ccccc2)n1 | 148.9* | -50.6 | . | . | 4.75* | 158.4*
Cc1ccc(/C(N)=N/OC(=O)Cc2ccccc2)cc1 | 132.9* | -37.3 | 4.3 | 100.2 | 2.38 | 53.1
O=C1c2ccccc2N2C(=O)c3ccccc3[C@H]2N1c1ccccc1 | 96.4 | 3.9 | 23.8 | 85.3 | 0.82 | 2.7
Cc1ccccc1OCC(O)Cn1nnc2ccccc21 (stereo not drawn) | 142.2* | -50.3 | -6.3 | 108.1 | 2.64 | 40.1
COc1ccc2c(CC(=O)N3CCc4ccccc43)coc2c1 | 126.9 | -29.4 | 4.2 | 101.3 | 4.91* | 142.1*
CC(C)n1cc(NC(=O)c2cc(-c3ccccc3)on2)cn1 | 131.3* | -33.8 | 6.4 | 98.4 | 2.85 | -76.8
O=C(NCC1COc2ccccc2O1)c1ccc(Cl)cc1 (stereo not drawn) | 140.1* | -43.7 | -3.4 | 105.2 | 2.85 | 74.5
CC/C(=N\NC(=O)c1ccoc1C)c1ccc(C)o1 | 130.1* | -33.7 | -3.9 | 105.5 | 2 | 114.2
CC(=O)Oc1cccc(N2C(=O)c3ccc(C(=O)O)cc3C2=O)c1 | 105.1 | -5.6 | 10.3 | 93.2 | 1.02 | 0.1
c1ccc2sc(NCC3CCCO3)nc2c1 (stereo not drawn) | 135.6* | -39.0 | -1.8 | 103.5 | 1.21 | 49.7
CS(=O)(=O)Nc1cccc2[nH]ncc12 | 97.8 | 0.2 | 18.8 | 88.0 | 0.91 | -13.6
O=C(N/N=C/c1cccnc1)c1[nH]ncc1Br | 106.6 | -9.3 | 1.4 | 101.8 | 1.24 | 27.4
Cc1cc(N)n(-c2ccc(S(=O)(=O)c3ccc(C(C)C)cc3)cc2)n1 | 93.9 | 6.3 | 3.9 | 100.8 | 1.08 | -13.6
CCOc1ccc(-n2c(SCC(N)=O)nc3c([nH]c4ccccc43)c2=O)cc1 | 94.4 | 6.2 | -37.1 | 134.3* | 1 | 9.4
